What all share (assay type): cell-based
Assay [1] deals with U2OS. The assay can be described thus: Inhibition of HOTTIP-WDR5 complex formation in human U2OS cells at 10 uM by in vitro RNA immunoprecipitation assay. In a few lines:
(§1)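 RIP assay on purified FLAG-WDR5 loaded at 0.2 mg/mL onto anti-FLAG magnetic beads (Buffer C with 0.1% IGEPAL, 0.1% BSA, 10 µg/mL yeast tRNA; 4 °C, 3 h). The beads were then given 1 µg of U-2 OS total RNA (TRIzol) with or without inhibitor, in 0.1% DMSO in RIP buffer (Tris pH 7.5, KCl, EDTA, RNasin), for 1 h at rt. RNA was read by RT-qPCR as percentage enrichment against a 50% input.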

Assay [2] relates to U2OS. The assay can be described thus: Inhibition of HOXC13-AS-WDR5 complex formation in human U2OS cells at 10 uM by in vitro RNA immunoprecipitation assay. In a few lines: as §1
For assay [3], the system named is MDA-MB-231. Put plainly: Inhibition of IncRNA-WDR5 complex in human MDA-MB-231 cells assessed as downregulation of HOTTIP expression measured at 10 uM after 3 days by RT-qPCR analysis. To be noted: time 3.0 day. In a few lines:
(§2)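 MDA-MB-231 cells (DMEM, 10% FBS, 37 °C, 5% CO2) were seeded in 12-well plates at 1×10^5 cells/well for 1-day runs or 5×10^4 cells/well for 3-day runs. After one day the medium was replaced with medium holding compound (1, 5 or 10 µM) or 0.1% DMSO blank. Total RNA was extracted with TRIzol and analysed by RT-qPCR. Fold change was calculated by 2^-ΔΔCt against GAPDH and the blank. Values are means of individual bioreplicates ± SD.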
(In general: Quantitative PCR measures a nucleic acid by following its amplification.)

Assay [4] concerns MDA-MB-231. Put plainly: Inhibition of IncRNA-WDR5 complex in human MDA-MB-231 cells assessed as downregulation of FOXD3-AS1 expression measured at 10 uM after 1 to 3 days by RT-qPCR analysis. To be noted: time 1-3 day. The method, boiled down:
as §2

Assay [5] relates to MDA-MB-231. The assay can be described thus: Inhibition of IncRNA-WDR5 complex in human MDA-MB-231 cells assessed as downregulation of HOTTIP expression measured at 10 uM after 1 day by RT-qPCR analysis. In a few lines: as §2

This passage reports inhibition results from ChEMBL document CHEMBL5376024, “Small molecule WDR5 inhibitors down-regulate lncRNA expression” (RSC Med Chem, 2024).

Calls of active or inactive are those of the source. The rule behind the calls is not given here.

For `CNC(=O)c1cc(C2(C#N)CCC2)cc(NS(=O)(=O)c2cc(Br)cc(Cl)c2O)c1O`, the inhibition entry in the assay with U2OS [1], in the assay with U2OS [2] and with MDA-MB-231 [3] was “Active” in each case. In addition, the inhibition result in the assay with MDA-MB-231 [4] and with MDA-MB-231 [5] was “inactive” throughout.

Consider `CN1CCN(c2ccc(-c3cccc(CN4CCOCC4)c3)cc2NC(=O)c2c[nH]c(=O)cc2C(F)(F)F)CC1`, for which the inhibition entry in the assay on U2OS [1] and in the assay on U2OS [2] was “inactive” throughout. In the assay on MDA-MB-231 [5], the inhibition result was “Active”.
